From paper PMC6044410 (Structure (London, England : 1993), 2017) come the findings set out here.

Where “and” joins values, the source holds several entries; their conditions need not be identical. Equal entries are not always repeated. Where two headings read alike, the source gives them in different places. Square brackets hold non-standard residues; d marks the D form. Peptide text beside a SMILES is read from it. * marks the point of attachment. FITC = O=C1OC2(c3ccc(O)cc3Oc3cc(O)ccc32)c2ccc(NC(=S)*)cc21; pT = C[C@@H](OP(=O)(O)O)[C@H](N)C(=O)O; pS = N[C@@H](COP(=O)(O)O)C(=O)O

The target of one assay is GST-hTopBP1 BRCT5 WT (Homo sapiens, UniProt Q92547). In words: Fluorescence polarization binding, GST-hBRCT5 WT. In general terms: Polarisation of emitted light reports the rotation of a fluorescent probe.
The target in assay [1] is human TopBP1 BRCT5, 641-746 (UniProt Q92547). In words: fluorescence polarization titration. The settings on record: reference: pSer304 peptide mock-treated without λ phosphatase; sites S304.
Assay [2] deals with TopBP1 BRCT4/5, untagged and GST-tagged forms (Homo sapiens, UniProt Q92547). In words: Fluorescence polarization binding, untagged and GST-tagged TopBP1 forms compared. The method in brief:
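Untagged BRCT4/5 was prepared by overnight PreScission cleavage of the GST fusion at 4 °C, then anion exchange at pH 7.0, glutathione-bead removal of GST, and gel filtration. Read-out was ex 485/em 538 nm; KD was curve-fitted and averaged over ≥3 measurements.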

Another assay deals with GST-hBRCT5 M689A (Homo sapiens, UniProt Q92547, M689A). In words: Fluorescence polarization binding, GST-hBRCT5 M689A.
Assay [3] addresses T1, GST-human TopBP1 BRCT5 (641-746), wild type (human, UniProt Q92547 641-746). In words: fluorescence polarisation.
The target of assay [4] is human TopBP1 BRCT4/5 (549-746), untagged (human, UniProt Q92547 549-746). The assay can be described thus: fluorescence polarisation.
The target in assay [5] is GST-human TopBP1 BRCT4/5 (549-746) (human, UniProt Q92547 549-746). In words: fluorescence polarisation.
For assay [6], the target named is T2, mouse TopBP1 BRCT4/5 (553-749), untagged (mouse, UniProt Q6ZQF0 553-749).
T2 sequence (looked up): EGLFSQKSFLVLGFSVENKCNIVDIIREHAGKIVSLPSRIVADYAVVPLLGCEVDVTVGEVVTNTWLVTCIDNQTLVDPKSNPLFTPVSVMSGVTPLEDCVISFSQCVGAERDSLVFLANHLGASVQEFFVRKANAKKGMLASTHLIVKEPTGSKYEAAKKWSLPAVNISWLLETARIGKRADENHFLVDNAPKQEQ
The assay can be described thus: fluorescence polarisation.

In assay [7] the target is GST-human TopBP1 BRCT5 S654A (human, UniProt Q92547 641-746, S654A). In words: fluorescence polarisation.
The target of assay [8] is GST-human TopBP1 BRCT5 K704A (human, UniProt Q92547 641-746, K704A). The assay can be described thus: fluorescence polarisation.
Assay [9] addresses GST-human TopBP1 BRCT5 R681E/K682E (human, UniProt Q92547 641-746, R681E | K682E). The assay can be described thus: fluorescence polarisation.
The target of assay [10] is GST-human TopBP1 BRCT5 K686E/K687E (human, UniProt Q92547 641-746, K686E | K687E). In words: fluorescence polarisation.
The target in assay [11] is GST-human TopBP1 BRCT5 A707K (human, UniProt Q92547 641-746, A707K). In words: fluorescence polarisation.
Assay [12] has as its target GST-human TopBP1 BRCT5 A707D (human, UniProt Q92547 641-746, A707D). The assay can be described thus: fluorescence polarisation.
Assay [13] deals with GST-human TopBP1 BRCT5 M689A (human, UniProt Q92547 641-746, M689A). The assay can be described thus: fluorescence polarisation.
For assay [14], the target named is GST-human TopBP1 BRCT5 Y678A (human, UniProt Q92547 641-746, Y678A). The assay can be described thus: fluorescence polarisation.
Assay [15] addresses T1, GST-human TopBP1 BRCT5 (641-746), wild …. The assay can be described thus: fluorescence polarisation. This is another data set of the same source.
For assay [16] the target is unchanged. In words: fluorescence polarisation. The source holds these as a separate data set.

T1 sequence (Q92547 641-746): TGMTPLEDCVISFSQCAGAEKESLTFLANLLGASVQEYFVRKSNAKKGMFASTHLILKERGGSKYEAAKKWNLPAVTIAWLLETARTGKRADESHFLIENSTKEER
Sequence of GST-hTopBP1 BRCT5 WT (Q92547 641-746): as above
Sequence of GST-human TopBP1 BRCT5 K686E/K687E (Q92547 641-746 K686E/K687E): as the sequence (Q92547 641-746) above, with K46E, K47E counted along it
Sequence of human TopBP1 BRCT4/5 (549-746), untagged (Q92547 549-746): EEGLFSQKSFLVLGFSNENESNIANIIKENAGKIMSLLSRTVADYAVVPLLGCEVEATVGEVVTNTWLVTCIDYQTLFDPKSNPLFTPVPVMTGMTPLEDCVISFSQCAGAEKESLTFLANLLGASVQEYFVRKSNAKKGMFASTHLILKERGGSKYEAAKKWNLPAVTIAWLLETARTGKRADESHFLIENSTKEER
Sequence of TopBP1 BRCT4/5, untagged and GST-tagged forms (Q92547 549-746): as above
Sequence of GST-human TopBP1 BRCT4/5 (549-746) (Q92547 549-746): as above
Sequence of GST-human TopBP1 BRCT5 A707K (Q92547 641-746 A707K): as the sequence (Q92547 641-746) above, with A67K counted along it
Sequence of GST-human TopBP1 BRCT5 R681E/K682E (Q92547 641-746 R681E/K682E): as the sequence (Q92547 641-746) above, with R41E, K42E counted along it
Sequence of GST-human TopBP1 BRCT5 M689A (Q92547 641-746 M689A): as the sequence (Q92547 641-746) above, with M49A counted along it
Sequence of GST-hBRCT5 M689A (Q92547 641-746 M689A): as the sequence (Q92547 641-746) above, with M49A counted along it
Sequence of GST-human TopBP1 BRCT5 Y678A (Q92547 641-746 Y678A): as the sequence (Q92547 641-746) above, with Y38A counted along it
Sequence of GST-human TopBP1 BRCT5 K704A (Q92547 641-746 K704A): as the sequence (Q92547 641-746) above, with K64A counted along it
Sequence of GST-human TopBP1 BRCT5 A707D (Q92547 641-746 A707D): as the sequence (Q92547 641-746) above, with A67D counted along it
Sequence of GST-human TopBP1 BRCT5 S654A (Q92547 641-746 S654A): as the sequence (Q92547 641-746) above, with S14A counted along it

By Kd is commonly meant the concentration at which binding is half-saturated. Lower therefore signals a tighter complex. Take `CC(C)C[C@H](NC(=O)[C@H](CC(=O)O)NC(=O)[C@H](CCCCN)NC(=O)[C@H](COP(=O)(O)O)NC(=O)[C@@H](NC(=O)[C@H](CO)NC(=O)[C@H](CC(C)C)NC(=O)[C@@H](NC(=O)[C@H](CC(=O)O)NC(=O)[C@H](CCC(=O)O)NC(=O)[C@H](CCCCN)NC(=S)Nc1ccc2c(c1)C(=O)OC21c2ccc(O)cc2Oc2cc(O)ccc21)C(C)C)[C@@H](C)O)C(N)=O` [pSer338] ({FITC}-KEDVLST[pS]KDL-NH2): at GST-hTopBP1 BRCT5 WT, the Kd is no less than 300 µM.
Turning to “BLM (Bloom syndrome, RecQ-like helicase) 297-309 (from UniProt P54132) λ phosphatase-treated pSer304 peptide”, in [1], the KD entry is “weaker; reference 2.6 ± 0.4”.
With `CC[C@H](C)[C@H](NC(=O)[C@@H](NC(=O)[C@H](CCC(=O)O)NC(=O)[C@H](CCC(=O)O)NC(=O)[C@@H]1CCCN1C(=O)[C@H](COP(=O)(O)O)NC(=O)[C@@H]1CCCN1C(=O)[C@@H]1CCCN1C(=O)[C@@H](NC(=O)[C@H](Cc1ccccc1)NC(=O)[C@H](CC(=O)O)NC(=O)[C@@H](NC(=O)[C@H](CC(=O)O)NC(=S)Nc1ccc2c(c1)C(=O)OC21c2ccc(O)cc2Oc2cc(O)ccc21)[C@@H](C)O)C(C)C)[C@@H](C)CC)C(N)=O` [pSer304] ({FITC}-DTDFVPP[pS]PEEII-NH2), the Kd in [2] fell in the range of 3 to 6 µM.
On GST-hTopBP1 BRCT5 WT (KD, FP, BLM pSer304 peptide treated with λ phosphatase, 1 hour at 30 °C), `CC[C@H](C)[C@H](NC(=O)[C@@H](NC(=O)[C@H](CCC(=O)O)NC(=O)[C@H](CCC(=O)O)NC(=O)[C@@H]1CCCN1C(=O)[C@H](CO)NC(=O)[C@@H]1CCCN1C(=O)[C@@H]1CCCN1C(=O)[C@@H](NC(=O)[C@H](Cc1ccccc1)NC(=O)[C@H](CC(=O)O)NC(=O)[C@@H](NC(=O)[C@H](CC(=O)O)NC(=S)Nc1ccc2c(c1)C(=O)OC21c2ccc(O)cc2Oc2cc(O)ccc21)[C@@H](C)O)C(C)C)[C@@H](C)CC)C(N)=O` [Ser304] ({FITC}-DTDFVPPSPEEII-NH2) registered a dissociation constant (Kd) of no less than 60 µM.
With `CC[C@H](C)[C@H](NC(=O)[C@H](Cc1ccccc1)NC(=O)CNC(=S)Nc1ccc2c(c1)C(=O)OC21c2ccc(O)cc2Oc2cc(O)ccc21)C(=O)N[C@@H](CC(=O)O)C(=O)N[C@@H](COP(=O)(O)O)C(=O)N[C@@H](CC(=O)O)C(=O)N[C@H](C(=O)N[C@@H](CC(=O)O)C(=O)N[C@H](C(=O)N[C@@H](CCC(=O)O)C(=O)N[C@@H](CCC(=O)O)C(=O)N[C@@H](CCC(=O)O)C(N)=O)C(C)C)[C@@H](C)OP(=O)(O)O` [MDC1, reference compound] ({FITC}-GFID[pS]D[pT]DVEEE-NH2), the Kd at GST-hTopBP1 BRCT5 WT and at GST-hBRCT5 M689A was 15 ± 1 µM throughout.
On to {FITC}-DTDFVPP[pS]PEEII-NH2 [FITC-labelled BLM pSer304 peptide (FITC-DTDFVPPpSPEEII-NH2)], for which the dissociation constant Kd in assay [3] was found to be 3.9 ± 0.3 µM; in assay [4], 3.2 ± 0.8 µM; in assay [5] it was 6 ± 1 µM; in assay [6] it was 6 ± 2 µM; in [7] it was 33 ± 3 µM; in [8], 42 ± 3 µM. The equilibrium dissociation constant (Kd) is 45 ± 2 µM in assay [9]; 36 ± 3 µM in assay [10]; 70 ± 20 µM in assay [11]; 320 ± 40 µM in assay [12]; 53 ± 4 µM in assay [13]; 18 ± 2 µM in assay [14]. Also, in assay [15], the equilibrium dissociation constant (Kd) was 2.6 µM and 3.7 µM.
Take {FITC}-KEDVLST[pS]KDL-NH2 [FITC-labelled BLM pSer338 peptide (FITC-KEDVLSTpSKDL-NH2)]: the affinity in [3], expressed as Kd, was 285 ± 10 µM.
Molecule {FITC}-DTDFVPPSPEEII-NH2 [Unphosphorylated Ser304 BLM peptide (FITC-DTDFVPPSPEEII-NH2)] had a Kd in assay [16] of 60 ± 10 µM.
